# From PMC10032210 (Biomaterials, 2022)
# Columns and labels:
# [1] = system: MDAMB231; assay: In vitro uptake of GNRs, gold content by ICP-MS; assay type: cell-based, Human; details: 10 μM CA074 for 12 hr, then peptide GNR 24 hr
# Summary of the method: (§1)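 Cells in 10% FBS medium (HT29 McCoy's, MDA MB231 DMEM, PANC1 RPMI 1640) at 37 °C, 5% CO2. At 70% confluence: 10 μM CA074 for 12 hr, then 0.05 OD GNR in serum-free medium for 24 hr. Cells washed, trypsinized, pelleted, dried at 56 °C and digested in aqua regia (60 °C, 4 hr). Gold measured by ICP-MS against gold standards, normalized to cell count; mean ± SEM.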
# [2] = system: HT29; assay: In vitro uptake of GNRs, gold content by ICP-MS; assay type: cell-based, Human; details: 10 μM CA074 for 12 hr, then peptide GNR 24 hr
# Summary of the method: as §1
# [3] = system: PANC1; assay: In vitro uptake of GNRs, gold content by ICP-MS; assay type: cell-based, Human; details: 10 μM CA074 for 12 hr, then peptide GNR 24 hr
# Summary of the method: as §1
# [4] = system: HT29 xenograft tumors; assay: In vivo tumor uptake of GNRs, gold content by ICP-MS; parameters: species or system mice; details: CA074 10 mg/kg i.p., peptide GNR 8 OD i.v., 24 hr
# Summary of the method: (§2)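 Male athymic Swiss nude mice carried bilateral subcutaneous HT29, HCT116 and DLD1 xenografts (1×10^6 cells in PBS). At 7–8 mm tumors, mice were randomized, n=4/group. CA074 10 mg/kg i.p. daily; 100 μL of 8 OD GNR i.v. by tail vein on day 3 of CA074. At 24 hr, tumors and organs were harvested, weighed, lyophilized and digested in aqua regia. Gold by ICP-MS per gram dry tissue; mean ± SEM, unpaired two-tailed t-test.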
# [5] = system: HCT116 xenograft tumors; assay: as above; parameters: species or system mice; details: CA074 10 mg/kg i.p., peptide GNR 8 OD i.v., 24 hr
# Summary of the method: as §2
# [6] = target: Cathepsin B (Homo sapiens, UniProt P07858); assay: Cathepsin B-mediated hydrolysis of peptide constructs followed by HPLC; assay type: biochemical; details: Cathepsin B 1.34 × 10^−13 M, 25 °C, least-squares regression
# Summary of the method: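 Substrate at 1·10^-7 M with cathepsin B (1.34·10^-13 M, activated by 1 mM DTT) in 50 mM sodium citrate pH 6.0, 1 mL, filter-sterilized, held dark at 25 °C. Repeated reversed-phase HPLC injections ran over ≥6× reaction half-life; UV detection at 220 nm. Percentage substrate remaining came from peak area versus known injected amount. Pseudo-first-order half-life given as mean ± SD; ≥3 repeats.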
degradation reaction half-life (t½) relative to native GFGFVG peptide [6],Compound,change in peptide GNR uptake (ICP-MS) with CA074 compared to peptide GNRs alone [1],change in peptide GNR uptake (ICP-MS) with CA074 compared to peptide GNRs alone [2],change in peptide GNR uptake (ICP-MS) with CA074 compared to peptide GNRs alone [3],effect of inhibitor on peptide GNR uptake by xenograft tumors (ICP-MS) [4],effect of inhibitor on peptide GNR uptake by xenograft tumors (ICP-MS) [5]
,CCCNC(=O)[C@H]1O[C@@H]1C(=O)N[C@H](C(=O)N1CCC[C@H]1C(=O)O)[C@@H](C)CC [CA074],two-fold reduction,two-fold reduction,two-fold reduction,abrogates the increased uptake,abrogates the increased uptake
nearly three-fold,MeO-PEG20k-GFGFVG [PEGylated GFGFVG],,,,,
about three-fold higher,MeO-PEG20k-GGFGFVGGR9WC,,,,,
